Test results as given in ChEMBL document CHEMBL3779892, “Increasing the binding affinity of VEGFR-2 inhibitors by extending their hydrophobic interaction with the active site: Design, synthesis and biological evaluation of 1-substituted-4-(4-methoxybenzyl)phthalazine derivatives” (Eur J Med Chem, 2016).

Legend:
Assay type in all cases: functional
[1] = Growth inhibition of human HCT116 cells at 10 uM after 48 hrs by sulforhodamine B assay; conditions: HCT-116, 48 h, read-out: GI
Outline: (§1)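 Run at NCI on the 60-line panel. Cells grown in RPMI 1640 with 5% FBS and 2 mM L-glutamine, plated at 5000–40,000 cells/well by doubling time, and held 24 h at 37 °C before dosing. Drug (DMSO stock) given at a single final 10 µM in triplicate wells for 48 h. Adherent cells fixed with cold TCA (10% final), suspension cells with 16% TCA. SRB stain read at 515 nm. Percent growth from Tz, C and Ti.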

[2] = Growth inhibition of human HOP92 cells at 10 uM after 48 hrs by sulforhodamine B assay; conditions: HOP-92, 48 h, read-out: GI; outline: as §1
A549 = experiment: Growth inhibition of human A549 cells at 10 uM after 48 hrs by sulforhodamine B assay; conditions: A549, 48 h, read-out: GI; outline: as §1
M14 = experiment: Growth inhibition of human M14 cells at 10 uM after 48 hrs by sulforhodamine B assay; conditions: M14, 48 h, read-out: GI; outline: as §1
ACHN = experiment: Growth inhibition of human ACHN cells at 10 uM after 48 hrs by sulforhodamine B assay; conditions: read-out: GI; outline: as §1
[3] = Growth inhibition of human RPMI8226 cells at 10 uM after 48 hrs by sulforhodamine B assay; conditions: RPMI-8226, 48 h, read-out: GI; outline: as §1
SK-MEL-28 = experiment: Growth inhibition of human SK-MEL-28 cells at 10 uM after 48 hrs by sulforhodamine B assay; conditions: SK-MEL-28, 48 h, read-out: GI; outline: as §1
[4] = Growth inhibition of human HCC2998 cells at 10 uM after 48 hrs by sulforhodamine B assay; conditions: HCC 2998, 48 h, read-out: GI; outline: as §1
SN12C = experiment: Growth inhibition of human SN12C cells at 10 uM after 48 hrs by sulforhodamine B assay; conditions: read-out: GI; outline: as §1
[5] = Growth inhibition of human SNB19 cells at 10 uM after 48 hrs by sulforhodamine B assay; conditions: SNB-19, 48 h, read-out: GI; outline: as §1
[6] = Growth inhibition of human OVCAR4 cells at 10 uM after 48 hrs by sulforhodamine B assay; conditions: OVCAR-4, 48 h, read-out: GI; outline: as §1
MDA-MB-468 = experiment: Growth inhibition of human MDA-MB-468 cells at 10 uM after 48 hrs by sulforhodamine B assay; conditions: MDA-MB-468, 48 h, read-out: GI; outline: as §1
CCRF-CEM = experiment: Growth inhibition of human CCRF-CEM cells at 10 uM after 48 hrs by sulforhodamine B assay; conditions: read-out: GI; outline: as §1
[7] = Growth inhibition of human COLO205 cells at 10 uM after 48 hrs by sulforhodamine B assay; conditions: COLO 205, 48 h, read-out: GI; outline: as §1
KM12 = experiment: Growth inhibition of human KM12 cells at 10 uM after 48 hrs by sulforhodamine B assay; conditions: KM12, 48 h, read-out: GI; outline: as §1
[8] = Growth inhibition of human LOXIMVI cells at 10 uM after 48 hrs by sulforhodamine B assay; conditions: LOX IMVI, read-out: GI; outline: as §1
[9] = Growth inhibition of human HCT15 cells at 10 uM after 48 hrs by sulforhodamine B assay; conditions: HCT-15, 48 h, read-out: GI; outline: as §1
HT-29 = experiment: Growth inhibition of human HT-29 cells at 10 uM after 48 hrs by sulforhodamine B assay; conditions: HT-29, 48 h, read-out: GI; outline: as §1
Malme-3M = experiment: Growth inhibition of human MALME-3M cells at 10 uM after 48 hrs by sulforhodamine B assay; conditions: read-out: GI; outline: as §1
SR = experiment: Growth inhibition of human SR cells at 10 uM after 48 hrs by sulforhodamine B assay; conditions: read-out: GI
Outline: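 NCI-60 screen. Cells were grown in RPMI 1640 with 5% FBS and 2 mM L-glutamine, plated at 5000–40,000 cells/well and held 24 h at 37 °C, 5% CO2. Single 10 µM final dose from DMSO stock, triplicate wells, 48 h. Settled cells were fixed with 80% TCA (16% final) and stained with 0.4% SRB. Dye was solubilized in 10 mM Tris and read at 515 nm. Growth was calculated against time-zero and untreated wells.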

SK-MEL-5 = experiment: Growth inhibition of human SK-MEL-5 cells at 10 uM after 48 hrs by sulforhodamine B assay; conditions: SK-MEL-5, 48 h, read-out: GI; outline: as §1
[10] = Growth inhibition of human PC3 cells at 10 uM after 48 hrs by sulforhodamine B assay; conditions: PC-3, 48 h, read-out: GI; outline: as §1
[11] = Growth inhibition of human SKOV3 cells at 10 uM after 48 hrs by sulforhodamine B assay; conditions: SK-OV-3, 48 h, read-out: GI; outline: as §1
[12] = Growth inhibition of human RXF393 cells at 10 uM after 48 hrs by sulforhodamine B assay; conditions: RXF 393, 48 h, read-out: GI; outline: as §1
K562 = experiment: Growth inhibition of human K562 cells at 10 uM after 48 hrs by sulforhodamine B assay; conditions: K562, 48 h, read-out: GI; outline: as §1
[13] = Growth inhibition of human BT549 cells at 10 uM after 48 hrs by sulforhodamine B assay; conditions: BT-549, 48 h, read-out: GI; outline: as §1
[14] = Growth inhibition of human SF268 cells at 10 uM after 48 hrs by sulforhodamine B assay; conditions: SF-268, 48 h, read-out: GI; outline: as §1
[15] = Growth inhibition of human SW620 cells at 10 uM after 48 hrs by sulforhodamine B assay; conditions: SW-620, 48 h, read-out: GI
Outline: (§2)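 NCI-60 panel, adherent cells grown in RPMI 1640 with 5% FBS and 2 mM L-glutamine, plated at 5000–40,000 cells/well and preincubated 24 h at 37 °C, 5% CO2. 10 µM final compound from DMSO stock, triplicate wells, 48 h. Fixed with cold TCA (10% final, 60 min, 4 °C) and stained with 0.4% SRB. Absorbance read at 515 nm; growth calculated against time-zero and control wells.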

[16] = Growth inhibition of human SF295 cells at 10 uM after 48 hrs by sulforhodamine B assay; conditions: SF-295, 48 h, read-out: GI; outline: as §1
NCI-H460 = experiment: Growth inhibition of human NCI-H460 cells at 10 uM after 48 hrs by sulforhodamine B assay; conditions: NCI-H460, 48 h, read-out: GI; outline: as §1
MCF7 = experiment: Growth inhibition of human MCF7 cells at 10 uM after 48 hrs by sulforhodamine B assay; conditions: MCF7, 48 h, read-out: GI; outline: as §1
[17] = Growth inhibition of human OVCAR8 cells at 10 uM after 48 hrs by sulforhodamine B assay; conditions: OVCAR-8, 48 h, read-out: GI; outline: as §1
[18] = Growth inhibition of human UO31 cells at 10 uM after 48 hrs by sulforhodamine B assay; conditions: UO-31, 48 h, read-out: GI; outline: as §2
[19] = Growth inhibition of human OVCAR5 cells at 10 uM after 48 hrs by sulforhodamine B assay; conditions: OVCAR-5, 48 h, read-out: GI; outline: as §1

| SMILES | inhibition of growth at 10 µM [1] [%] | inhibition of growth at 10 µM [2] [%] | inhibition of growth at 10 µM (A549) [%] | inhibition of growth at 10 µM (M14) [%] | inhibition of growth at 10 µM (ACHN) [%] | inhibition of growth at 10 µM [3] [%] | inhibition of growth at 10 µM (SK-MEL-28) [%] | inhibition of growth at 10 µM [4] [%] | inhibition of growth at 10 µM (SN12C) [%] | inhibition of growth at 10 µM [5] [%] | inhibition of growth at 10 µM [6] [%] | inhibition of growth at 10 µM (MDA-MB-468) [%] | inhibition of growth at 10 µM (CCRF-CEM) [%] | inhibition of growth at 10 µM [7] [%] | inhibition of growth at 10 µM (KM12) [%] | inhibition of growth at 10 µM [8] [%] | inhibition of growth at 10 µM [9] [%] | inhibition of growth at 10 µM (HT-29) [%] | inhibition of growth at 10 µM (Malme-3M) [%] | inhibition of growth at 10 µM (SR) [%] | further results |
| --- | --- | --- | --- | --- | --- | --- | --- | --- | --- | --- | --- | --- | --- | --- | --- | --- | --- | --- | --- | --- | --- |
| COc1ccc(Cc2nnc(Nc3ccc(NC(=O)Nc4ccc(Cl)c(C(F)(F)F)c4)cc3)c3ccccc23)cc1 | 53 | < 30 | 48 | 40 | 50 | 66 | < 30 | < 30 | < 30 | 45 | 60 | 37 | 55 | 30 | 51 | 32 | 40 | 61 | < 30 | 40 | inhibition of growth at 10 µM (SK-MEL-5): 36%; inhibition of growth at 10 µM [10]: 45%; inhibition of growth at 10 µM [11]: 38%; inhibition of growth at 10 µM [12]: 72%; inhibition of growth at 10 µM (K562): 43%; inhibition of growth at 10 µM [13]: < 30%; inhibition of growth at 10 µM [14]: < 30%; inhibition of growth at 10 µM [15]: < 30%; inhibition of growth at 10 µM [16]: 50%; inhibition of growth at 10 µM (NCI-H460): 36%; inhibition of growth at 10 µM (MCF7): 46%; inhibition of growth at 10 µM [17]: 66%; inhibition of growth at 10 µM [18]: < 30%; inhibition of growth at 10 µM [19]: 30% |
| COc1ccc(Cc2nnc(Nc3ccc(NC(=O)Nc4ccccc4)cc3)c3ccccc23)cc1 | 35 | < 30 | < 30 | < 30 | < 30 | 46 | < 30 | < 30 | < 30 | < 30 | < 30 | < 30 | 34 | < 30 | < 30 | < 30 | < 30 | < 30 | < 30 | < 30 | inhibition of growth at 10 µM (SK-MEL-5): < 30%; inhibition of growth at 10 µM [10]: 30%; inhibition of growth at 10 µM [11]: < 30%; inhibition of growth at 10 µM [12]: 49%; inhibition of growth at 10 µM (K562): < 30%; inhibition of growth at 10 µM [13]: < 30%; inhibition of growth at 10 µM [14]: < 30%; inhibition of growth at 10 µM [15]: < 30%; inhibition of growth at 10 µM [16]: < 30%; inhibition of growth at 10 µM (NCI-H460): < 30%; inhibition of growth at 10 µM (MCF7): < 30%; inhibition of growth at 10 µM [17]: < 30%; inhibition of growth at 10 µM [18]: < 30%; inhibition of growth at 10 µM [19]: < 30% |
